Data reported in ChEMBL document CHEMBL1157790, “3'-bromo analogues of pyrimidine nucleosides as a new class of potent inhibitors of Mycobacterium tuberculosis” (J Med Chem, 2010).
In brackets after ≈: the same amount, converted by molar mass.

Tests used:
[1] = Cytotoxicity against human HuH7 cells after 2 days by XTT assay; format: cell-based, Huh-7
Method in brief: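 Huh-7 cells seeded at 2 × 10⁴/well and allowed to attach 6-8 h, then exposed to 200, 100, 50, 10 and 1 μg/mL compound, DMSO control, 2 days at 37 °C. XTT reagent added for 4 h at 37 °C; absorbance read at 450-500 nm.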

[2] = Cytotoxicity against human HuH7 cells assessed as incorporation of [3H]thymidine into DNA after 2 days by scintillation counting; format: cell-based, Huh-7
Method in brief: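 Huh-7 cells plated at 1 × 10⁴/well, compounds at 200, 100, 50, 10 and 1 μg/mL in triplicate, DMSO control, 2 days at 37 °C. Pulsed with 0.5 μCi/well [³H]-thymidine for 12-18 h, harvested onto filters, and incorporated DNA label counted by liquid scintillation.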

[3] = tested on: Mycobacterium tuberculosis; experiment: Antimycobacterial activity against Mycobacterium tuberculosis H37Ra at 100 ug/ml after 6 days by microplate alamar blue assay; format: functional; conditions: 144 h
Method in brief: (§1)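 H37Ra from frozen inoculum, 2.5 × 10⁵ CFU/mL final, in 7H9GC medium; compounds from 10 mg/mL DMSO stock tested at 100, 50, 25, 10, 5 and 1 μg/mL in triplicate, run twice. Incubated 6 days, then alamar blue plus Tween 80 added, read after 24 h visually and by fluorescence. Percent inhibition against bacteria-only and medium-only wells; MIC50 is the lowest concentration giving ~50% inhibition.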

[4] = tested on: Mycobacterium tuberculosis; experiment: Antimycobacterial activity against Mycobacterium tuberculosis H37Ra at 10 ug/ml after 6 days by microplate alamar blue assay; format: functional; conditions: 144 h; method in brief: as §1
[5] = tested on: Mycobacterium tuberculosis; experiment: Antimycobacterial activity against Mycobacterium tuberculosis H37Ra at 1 ug/ml after 6 days by microplate alamar blue assay; format: functional; conditions: 144 h; method in brief: as §1
[6] = tested on: Mycobacterium tuberculosis; experiment: Antimycobacterial activity against Mycobacterium tuberculosis H37Ra after 6 days by microplate alamar blue assay; format: functional; conditions: 144 h; method in brief: as §1
[7] = tested on: Mycobacterium tuberculosis; experiment: Antimycobacterial activity against Mycobacterium tuberculosis H37Ra at 25 ug/ml after 4 days; format: functional
Method in brief: (§2)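 THP-1 cells, 2 × 10⁵/well, differentiated 3 days with 100 nM PMA, then infected 3 h with ~10⁷ CFU H37Ra. Non-phagocytosed bacteria removed. Compounds at 25, 10, 5 or 1 μg/mL in triplicate, rifampicin or isoniazid controls at 2.5 μg/mL, 4 days. Lysates plated in serial dilution on 7H11, colonies counted at 2-3 weeks. Percent CFU reduction versus untreated control; run twice.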

[8] = tested on: Mycobacterium tuberculosis; experiment: Antimycobacterial activity against Mycobacterium tuberculosis H37Ra at 10 ug/ml after 4 days; format: functional; method in brief: as §2
[9] = tested on: Mycobacterium tuberculosis; experiment: Antimycobacterial activity against Mycobacterium tuberculosis H37Ra at 25 ug/ml after 6 days by microplate alamar blue assay; format: functional; conditions: 144 h; method in brief: as §1
[10] = tested on: Mycobacterium tuberculosis; experiment: Antimycobacterial activity against Mycobacterium tuberculosis H37Ra at 50 ug/ml after 6 days by microplate alamar blue assay; format: functional; conditions: 144 h; method in brief: as §1
[11] = tested on: Mycobacterium tuberculosis; experiment: Antimycobacterial activity against Mycobacterium tuberculosis H37Ra at 5 to 10 ug/ml after 6 days by microplate alamar blue assay; format: functional; method in brief: as §1
[12] = tested on: Mycobacterium tuberculosis; experiment: Antimycobacterial activity against Mycobacterium tuberculosis H37Ra at 5 ug/ml after 6 days by microplate alamar blue assay; format: functional; conditions: 144 h; method in brief: as §1
[13] = tested on: Mycobacterium tuberculosis; experiment: Antimycobacterial activity against Mycobacterium tuberculosis H37Ra at 2.5 ug/ml after 4 days; format: functional; method in brief: as §2

Row | SMILES | CC50 at 48 h [1] | CC50 at 48 h [2] | inhibition at 100 µg/mL [3] | MIC50 [6] | inhibition at 50 µg/mL [10] | further results
1 | O=c1[nH]c(=O)n([C@H]2C[C@@H](I)[C@@H](CO)O2)cc1F | > 100 µg/mL | > 100 µg/mL | 40% |  |  | 
2 | O=c1ccn([C@@H]2O[C@H](CO)[C@@H](Br)[C@@H]2O)c(=O)[nH]1 | > 100 µg/mL | > 100 µg/mL | 24% |  |  | 
3 | Cc1cn([C@@H]2O[C@H](CO)[C@@H](Br)[C@@H]2O)c(=O)[nH]c1=O | > 100 µg/mL | > 100 µg/mL | 50% | 1 µg/mL (≈ 3.11 µM) |  | inhibition at 10 µg/mL [4]: 75%; inhibition at 1 µg/mL [5]: 50%; Activity [7]: >90%; Activity [8]: 80%
4 | O=c1[nH]c(=O)n([C@@H]2O[C@H](CO)[C@@H](Br)[C@@H]2O)cc1F | > 100 µg/mL | > 100 µg/mL | 91% | 25 µg/mL (≈ 76.9 µM) |  | inhibition at 25 µg/mL [9]: 50%
5 | O=c1ccn([C@@H]2O[C@H](CO)[C@H](O)[C@H]2Br)c(=O)[nH]1 | > 100 µg/mL | > 100 µg/mL | 0% |  |  | 
6 | Cc1cn([C@@H]2O[C@H](CO)[C@H](O)[C@H]2Br)c(=O)[nH]c1=O | > 100 µg/mL | > 100 µg/mL | 80% | 25 µg/mL (≈ 77.9 µM) | 60% | 
7 | Cc1cn([C@H]2C[C@H](Br)[C@@H](CO)O2)c(=O)[nH]c1=O | > 100 µg/mL | > 100 µg/mL | 100% | 5 µg/mL (≈ 16.4 µM) | 82% | Activity [7]: 90%; Activity [8]: 50%; inhibition (INH) [11]: 5%
8 | O=c1[nH]c(=O)n([C@@H]2O[C@H](CO)[C@H](O)[C@H]2Br)cc1F | > 100 µg/mL | > 100 µg/mL | 0% |  |  | inhibition at 25 µg/mL [9]: 50%
9 | O=c1[nH]c(=O)n([C@H]2C[C@H](Br)[C@@H](CO)O2)cc1F | > 100 µg/mL | > 100 µg/mL | 80% | 50 µg/mL (≈ 162 µM) | 50% | 
10 | O=c1[nH]c(=O)n([C@H]2C[C@@H](Br)[C@@H](CO)O2)cc1F | > 100 µg/mL | > 100 µg/mL | 100% | 25 µg/mL (≈ 80.9 µM) | 63% | inhibition at 25 µg/mL [9]: 40%
11 | O=c1[nH]c(=O)n([C@H]2C[C@@H](Cl)[C@@H](CO)O2)cc1F | > 100 µg/mL | > 100 µg/mL | 90% | 25 µg/mL (≈ 94.5 µM) | 60% | inhibition at 25 µg/mL [9]: 40%
12 | Cc1cn([C@H]2C[C@H](Cl)[C@@H](CO)O2)c(=O)[nH]c1=O | > 100 µg/mL | > 100 µg/mL | 68% | 50 µg/mL (≈ 192 µM) | 50% | 
13 | O=c1[nH]c(=O)n([C@H]2C[C@H](I)[C@@H](CO)O2)cc1F | > 100 µg/mL | > 100 µg/mL | 32% |  |  | 
14 | O=c1[nH]c(=O)n([C@H]2C[C@H](Cl)[C@@H](CO)O2)cc1F | > 100 µg/mL | > 100 µg/mL | 40% |  |  | 
15 | Cc1cn([C@H]2C[C@H](I)[C@@H](CO)O2)c(=O)[nH]c1=O | > 100 µg/mL | > 100 µg/mL | 0% |  |  | 
16 | O=c1[nH]c(=O)n([C@H]2C[C@H](F)[C@@H](CO)O2)cc1F |  |  | 0% |  |  | 
17 | Cc1cn([C@H]2C[C@H](F)[C@@H](CO)O2)c(=O)[nH]c1=O [ALOVUDINE] |  |  | 0% |  |  | 
18 | N[C@@H]1CONC1=O [CYCLOSERINE] |  |  |  | 5 µg/mL (≈ 49 µM) | 100% | inhibition at 25 µg/mL [9]: 80%; inhibition at 5 µg/mL [12]: 50%
19 | NNC(=O)c1ccncc1 [ISONIAZID] |  |  |  | < 1 µg/mL |  | inhibition at 1 µg/mL [5]: 100%; Activity [13]: >98%
20 | CO[C@H]1/C=C/O[C@@]2(C)Oc3c(C)c(O)c4c(O)c(c(/C=N/N5CCN(C)CC5)c(O)c4c3C2=O)NC(=O)/C(C)=C\C=C\[C@H](C)[C@H](O)[C@@H](C)[C@@H](O)[C@@H](C)[C@H](OC(C)=O)[C@@H]1C [RIFAMPIN] |  |  |  | < 0.5 µg/mL |  | Activity [13]: >98%
